# Assay results: PubChem BioAssay AID1235 (PCMD, 2008)
# The campaign covered roughly 62,000 compounds. About 50 (0.08%) were called active. The entries come from a sample that favours actives as a whole. Unmarked numbers belong to inactive results.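 The calls were made as follows: active = inhibition above 30% in each of the two pooled mixtures holding the compound, so the lower value exceeds 30%; inactive = the rest.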
# Experiment: blockers of serum C3 deposition on LPS – biochemical, ELISA, human serum, orthogonally pooled compounds, primary screen (AID 1235);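 also: 0% = serum in Mg-EGTA without compound and 100% = EDTA serum blank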
# Settings: Human serum alternative complement pathway, LPS-coated ELISA, tested in compound mixtures, at 5 µM, hits give high values
# Procedure, shortened: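 Test system: human serum complement alternative pathway, C3 deposition onto LPS / Medium: Mg2+-EGTA GVB++ buffer containing human serum at 1:15 dilution / Probe or stimulus: Plate-bound LPS / Times: 1 h at 37 °C / Signal: ELISA with HRP anti-human C3 antibody, TMB substrate, absorbance 450 nm / Measure: percent inhibition / Repeats: two pool placements per compound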
row,Structure (SMILES),inhibition
1,Cc1ccc(-c2nc(CS(=O)CC(=O)N3CCN(c4ncccn4)CC3)c(C)o2)cc1 (stereo unspecified),22.7%
2,COc1ccc2c(Cl)c(-c3nnco3)sc2c1,9.28%
3,CCNS(=O)(=O)c1ccc(NC(=O)Nc2cccc(C(F)(F)F)c2)cc1,12.9%
4,CCCSc1nc2c(c(=O)n(C)c(=O)n2C)n1Cc1ccc(C)cc1,-3.43%
5,O=P(O)(CN1CCCCC1)CN1CCCCC1,8.65%
6,COc1ccccc1N1CCN(c2nc3ccccc3n3nnnc23)CC1,-4.06%
7,CC(C)OCCCNC(=O)C1CC(=O)N(C2CCCCCCC2)C1 (stereo unspecified),16.3%
8,CCOC(=O)c1ccc(NC(=O)CSc2nnc(COc3ccccc3OC)n2C)cc1,7.25%
9,O=C(c1ccc(O)cc1)c1ccc(C(=O)O)c(C(=O)O)c1,-8.85%
10,CCOC(=O)c1ccc(N2C(=O)CC(N3CCC(C(=O)OCC)CC3)C2=O)cc1 (stereo unspecified),-0.58%
11,CC1CCc2c(sc(NC(=O)c3ccc(Cn4cc(Br)cn4)o3)c2C(N)=O)C1 (stereo unspecified),8.16%
12,Cc1nn(-c2ccccc2)c2c1C(=O)NC(=O)C(C)(C)C2,5.83%
13,O=C(Nc1ccc(S(=O)(=O)N2CCCCC2)cc1)c1cnccn1,13.5%
14,CCN(CC)S(=O)(=O)c1ccc2nc(CSc3nnnn3-c3ccc(O)cc3)[nH]c2c1,-3.47%
15,O=C(O)c1cccc2c1C(=O)N(C1CCCCC1)C2,16.2%
16,Cc1ccc(OS(=O)Nc2cccc3nccnc23)cc1 (stereo unspecified),10%
17,O=C(NCCc1ccccn1)c1ccc(COc2ccccc2)o1,13.5%
18,O=C(Cn1cnc2c(nnn2-c2ccccc2)c1=O)N1CCC(Cc2ccccc2)CC1,12.9%
19,COc1cc(OC)cc(C(=O)NCCSCc2ccco2)c1,4.01%
20,CCOC(=O)c1cccc(NC(=O)CCc2c(C)nc3ncnn3c2C)c1,1.8%
21,O=C(O)C1CC(=O)N(Cc2cccnc2)C1 (stereo unspecified),15.1%
22,Cc1csc(NC(=O)C2CCCN2C(=O)OCC(C)C)n1 (stereo unspecified),-7.74%
23,O=C(c1cccc2ccccc12)N1CCN(c2ccccc2F)CC1,18.4%
24,CC1(C)C(=O)C2(CCCCC2)C(=O)OC1c1cccs1 (stereo unspecified),15.8%

row,Structure (SMILES),inhibition
1,O=C(Cn1nc(C(F)(F)F)c2c1CCC2)NCc1ccc(F)cc1,-10.2%
2,COc1cccc(Oc2ccc(N)cc2)c1,5.52%
3,CS(=O)(=O)N(CC(=O)NCc1ccco1)c1ccc2c(c1)OCO2,-0.135%
4,CCn1cc(C(=O)NCc2ccc(OC)cc2OC)c(=O)c2ccc(C)nc21,-3.58%
5,COc1ccccc1CNC(=O)C1CCN(S(C)(=O)=O)CC1,35.9% (active)
6,CCCCCN(C(=O)NC(=O)Nc1ccccc1C)S(C)(=O)=O,18.8%
7,CCCCCn1c(SCCC(C)C)nc2c1c(=O)[nH]c(=O)n2C,4.81%
8,Cc1nc2ncnn2c(C)c1CCC(=O)N1CCN(C(=O)c2ccco2)CC1,1.46%
9,Cc1cccc(N(CC(O)CN(C)C)S(=O)(=O)c2ccccc2)c1 (stereo unspecified),-22.7%
10,S=C1SCN(CCN2CCOCC2)CN1Cc1ccccc1,16%
11,COc1ccc(N(Cc2cc3cc(OC)ccc3[nH]c2=O)S(C)(=O)=O)cc1,-2.02%
12,Cc1c(C(=O)N2CCCc3ccccc32)sc2nc(-c3ccccc3)cn12,16%
13,COc1ccccc1N1CCN(CCCCOc2ccc(F)cc2)CC1,0.215%
14,COc1ccc(-n2nnc3c(=O)n(CC(=O)N4CCC(Cc5ccccc5)CC4)cnc32)cc1,21.3%
15,CCn1c(SCC(=O)Nc2ccccc2F)nc2c(c1=O)SC(C)C2 (stereo unspecified),-1.83%
16,CC1C=CCC2C(=O)N(c3cccc(C(=O)N4CCCCCC4)c3)C(=O)C12 (stereo unspecified),19%
17,CCc1c(C)nc2ncnn2c1N1CCC(C(=O)NCc2ccc3c(c2)OCO3)CC1,20.2%
18,CCn1c(SCC(=O)Nc2nc3ccc(OC)cc3s2)nnc1-c1ccoc1C,4.77%
19,c1ccc(-n2ncc3c2ncn2c(C4CCCCC4)nnc32)cc1,14.3%
20,COc1ccccc1CNC(=O)C1CCN(c2nc3ccccc3o2)CC1,-3.35%
21,CCOC(=O)c1oc2ccccc2c1NC(=O)c1cccs1,0.31%
22,O=C(C(Cc1ccccc1)n1cccc1)N1CCN(C2CCCCC2)CC1 (stereo unspecified),14.7%
23,Cc1ccc(Oc2ccc(N)cc2)cc1,-0.695%
24,CC(C)(C)c1cc(CN2CCN(CCC#N)CC2)cc(C(C)(C)C)c1O,-7.06%

row,Structure (SMILES),inhibition
1,CC(C)(O)C#Cc1ccc(C(=O)N2CCC(C(N)=O)(N3CCCCC3)CC2)cc1,0.925%
2,CN(C)CC(O)COc1ccc(C(C)(C)c2ccc(OCC(O)CN(C)C)cc2)cc1 (stereo unspecified),0.48%
3,Cc1ccc(-c2nnn(CC(=O)N(CCO)C(C(=O)NC(C)(C)C)c3ccncc3)n2)cc1 (stereo unspecified),9.36%
4,Cc1occc1C(=O)Nc1nnc(C2CCCCC2)s1,9.21%
5,COC(=O)N1CN(C(=O)OC)CN(C(=O)OC)C1,4.11%
6,O=C1CC2(CCCCC2)Oc2ccc(OCC(=O)N3CCOCC3)cc21,9.94%
7,COc1ccc(C2SCCN2S(=O)(=O)c2ccccc2)cc1OC (stereo unspecified),21.6%
8,CCCCn1c(SCc2ncc(-c3ccccc3)o2)nc2cc(S(N)(=O)=O)ccc21,20.9%
9,Cc1onc(-c2ccccc2Cl)c1C(=O)NCCn1ccc2ccccc21,7.02%
10,Cc1cc(C)c(C#N)c(SCS(=O)c2ccc(C(C)(C)C)cc2)n1 (stereo unspecified),4.51%
11,COc1ccc(CCNC(=O)c2ccco2)cc1,3.87%
12,CCc1nnc(NC(=O)CSc2nnc(-c3ccncc3)n2Cc2ccccc2)s1,6.79%
13,CC(=O)NC(Cc1ccc(F)cc1)C(=O)O (stereo unspecified),10.5%
14,CCOCCCNC(=O)Cc1cc(=O)[nH]c(=O)[nH]1,26.3%
15,O=C(Nc1ccc2c(c1)OCCO2)C1CCCN(c2ncccn2)C1 (stereo unspecified),4.42%
16,COc1ccc(CC(=O)Nc2c3c(nn2-c2cccc(Cl)c2)CS(=O)C3)cc1 (stereo unspecified),11.2%
17,COCCN(CC(=O)Nc1ccccc1C)S(=O)(=O)c1ccc(S(=O)(=O)N2CCCC2)cc1,10.3%
18,Fc1ccccc1OCCSc1nc2ccccc2o1,-8.88%
19,CC(C)(C)NC(=O)C(c1ccncc1)N(C(=O)CNC(=O)c1ccco1)c1ccc2c(c1)OCO2 (stereo unspecified),4.9%
20,CCOc1ccc(OCC)c(NC(=O)C2CCN(S(=O)(=O)c3c(C)noc3C)CC2)c1,4.52%
21,COc1ccc(-c2nc3n(c2Br)CCC3)cc1,7.42%
22,COC(=O)c1ccc(N(CC(=O)NC2CCCC2)C(=O)CNC(=O)c2ccco2)cc1,13.6%
23,Cc1ccc(C)c(N2CCN(S(=O)(=O)c3ccc4c(c3)oc(=O)n4C)CC2)c1,3.29%
24,COc1ccc(OC)c(Nc2nc(-c3ccc(O)c(O)c3)cs2)c1,15.1%

row,Structure (SMILES),inhibition
1,CCC1SC2=NCCN2C1(O)c1ccc(Cl)cc1 (stereo unspecified),-4.64%
2,COC(=O)c1cc(Cl)c(NC(=O)c2ccco2)cc1OC,13%
3,CCN(c1ccc2c(c1)OCO2)S(=O)(=O)c1cc(Br)cc2c1N(C(=O)C1CC1)CC2,-0.915%
4,CCOC(=O)Cn1c(=O)oc2cc(S(=O)(=O)NCC3CCCO3)ccc21 (stereo unspecified),15%
5,COc1ccccc1CNCc1cccs1,-3.09%
6,Cc1ccc(-c2csc3nnc(SCC(=O)NCc4ccco4)n23)cc1,2.88%
7,Cn1c(SCc2c(F)cccc2Cl)nnc1-c1cnccn1,-5.66%
8,CCOC(=O)c1[nH]c2ccc(C)cc2c1N=C(C)N(C)C,10.8%
9,O=S(=O)(c1ccc(Sc2nnc3ccccn23)nc1)N1CCOCC1,-7.45%
10,Cc1cccc(N2CCN(C(=O)c3cc4c(=O)[nH]c5ccccc5c4n3C)CC2)c1C,8.97%
11,COC(=O)c1ccc(CN(c2ccccc2OC)S(=O)(=O)c2cccs2)o1,-0.725%
12,Cc1ccc2nc(S(=O)(=O)O)[nH]c2c1,-4.08%
13,FC(F)(F)c1nnc2sc(-c3ccco3)nn12,7.12%
14,O=C(NCCCN1CCN(c2ccccc2F)CC1)C1CCC(=O)N1C1CCCCC1 (stereo unspecified),1.73%
15,C=C(C)Cn1c(N2CCN(CC)CC2)nc2c1c(=O)[nH]c(=O)n2C,-2.46%
16,O=C(CCOc1ccccc1)NCc1ccccc1,12.9%
17,CC(=O)O[C@]1(C(C)=O)CC[C@H]2[C@@H]3C=C(C)C4=CC(=O)CC[C@]4(C)[C@H]3CC[C@@]21C,9.71%
18,Cc1cc(N(C)C)cc(C)[n+]1[O-],13.5%
19,CCOc1ccc(CNC(=O)C2CC(=O)N(C3CCCC3)C2)cc1OC (stereo unspecified),18.4%
20,CCCN1CC=C2C(C#N)=C(N)C(C#N)(C#N)C(c3cc(OC)ccc3OC)C2C1 (stereo unspecified),-5.21%
21,CCOC(=O)C(CCOc1cccc(CC)c1)C(=O)OCC,9.83%
22,CCOC(=O)C1(C(F)(F)F)N=C(N(C)C)OC(N(C)C)=N1,23.1%
23,Cc1ccc(N2C(=O)CC(NCc3ccc4c(c3)OCO4)C2=O)cc1Cl (stereo unspecified),24.4%
24,COCCNC(=O)Cn1cc2c(n1)CCCCC2,3.37%
